Compound activity deposited in PubChem BioAssay by several laboratories.
UCH37 inh = inhibitors of human deubiquitinating enzyme UCH37; Q9Y5K5; purified proteasome/UCH37, Ub-AMC cleavage fluorescence; inhibition, % (concentration not given with the values); 330,000 compounds, 0.33% hits; AID 588478;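 active = mean inhibition over replicate wells above about 20%, limit read from the data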;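 also: 0% = compound-free wells with enzyme and 100% = wells lacking proteasome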
Target sequence (Q9Y5K5 whole entry, looked up): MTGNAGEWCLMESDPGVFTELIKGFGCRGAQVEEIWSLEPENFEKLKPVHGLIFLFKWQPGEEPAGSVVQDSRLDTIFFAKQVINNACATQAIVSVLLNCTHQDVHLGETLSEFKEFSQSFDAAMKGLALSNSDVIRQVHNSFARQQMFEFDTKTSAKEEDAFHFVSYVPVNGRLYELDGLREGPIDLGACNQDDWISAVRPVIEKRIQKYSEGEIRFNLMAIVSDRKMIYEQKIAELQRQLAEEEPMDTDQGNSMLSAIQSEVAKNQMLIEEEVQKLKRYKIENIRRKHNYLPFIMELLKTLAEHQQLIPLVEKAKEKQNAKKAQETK
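Signal – fluorescence, ex 355 nm, em 460 nm · System – Proteasome-bound UCH37 · Input – 0.15 nM proteasome as dispensed · Timing – 30 min preincubation with enzyme, 25 min cleavage at room temperature · Read-out basis – percent inhibition of cleavage signal versus uninhibited and no-proteasome wells · Medium – Tris-HCl pH 7.4 with ATP-MgCl2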
Rin1 Abl inh = blocks binding of human Rin1 to Abl | 360,000 compounds, 0.4% hits | inhibition, % at 7.35 µM | P00519+Q13671 | TR-FRET Rin1/Abl binding, biochemical; in the data active = inhibition above about 5%, passing the limit was not always enough
ATG4B inhibitor = ATG4B (human) cysteine protease inhibition; ATG4B cleavage of LC3-PLA2, NBD-HPC fluorescence, 1 h; inhibition, % at 8.33 µM; 340,000 compounds, 0.51% hits; in the data active = inhibition above about 40%
TbMetRS inhib = Trypanosoma brucei MetRS inhibition; 360,000 compounds, 0.4% hits; AID 624268; inhibition, % at 11.9 µM; purified T. brucei MetRS, ATP depletion, Kinase-Glo luminescence;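 active = inhibition above a per-plate cutoff of the control wells' mean inhibition plus 3 SD, cut at about 5.5% in these data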;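 also: 0% = DMSO wells median and 100% = median of wells with control inhibitor compound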
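Material: T. brucei methionyl-tRNA synthetase, purified; reagent: substrates ATP, L-methionine and bulk Escherichia coli tRNA; dosing: 11.9 µM single point; timing: 15 min plus 2 h at 25 °C; detection: luminescence of leftover ATP; evaluation: % inhibition; control set: DMSO-only wells as low control; replicates: singlicate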
ATG4B confirm = confirmation of human ATG4B inhibitors; ATG4B protease fluorescent substrate cleavage assay; inhibition, % at 8.33 µM; 320 compounds, 92% hits; AID 504757; shares compounds with ATG4B inhibitor; in the data active = inhibition above about 39%
PLA2 ctr = PLA2 (human) inhibition in ATG4B counter-screen | shares compounds with ATG4B inhibitor | inhibition, % at 8.33 µM | AID 588402 | 1,600 compounds, 66% hits | purified PLA2, NBD-C6-HPC fluorescence, 45 min; in the data active = inhibition above about 50%
Target sequence (P04054 whole entry, looked up): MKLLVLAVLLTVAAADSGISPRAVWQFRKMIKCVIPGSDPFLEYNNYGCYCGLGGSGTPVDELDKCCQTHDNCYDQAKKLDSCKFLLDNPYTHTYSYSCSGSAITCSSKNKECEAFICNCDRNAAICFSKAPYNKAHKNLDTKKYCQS
* = called active by the depositor; · = no result given. Most compounds without a hit are left out; they make up all but 1.4% or so of the library.

SMILES	UCH37 inh	Rin1 Abl inh	ATG4B inhibitor	TbMetRS inhib	others
CN(C)[C@@H]1C(=O)C(C(N)=O)=C(O)[C@@]2(O)C(=O)C3=C(O)c4c(O)ccc(Cl)c4[C@@](C)(O)C3C[C@@H]12 (stereo not given in full)	·	10	80*	-1	ATG4B confirm=47*;PLA2 ctr=13
O=C(O)c1ccc2c(c1)C1C(Cl)C(Sc3ccccc3[N+](=O)[O-])CC1C(c1cccc([N+](=O)[O-])c1)N2 (stereo not given)	7	3	48*	4
Cc1ccc(Cn2cc(C=O)c(-c3ccc(F)cc3)n2)cc1	4	-1	10	0
CCCC(=O)N(C)C1=Nc2ccc(Cl)cc2C(c2ccccc2)=[N+]([O-])C1	1	0	-7	0
Cc1cc(OCC(=O)NC(Cc2ccc(Cl)cc2)C(=O)O)c2c3c(c(=O)oc2c1)CCCC3 (stereo not given)	-51	0	45*	-2	PLA2 ctr=72*
CN1CCCCC1Cc1ccccc1 (stereo not given)	·	-1	·	-1
COc1ccc(-c2cc(=Nc3cccc(C(=O)O)c3)c3cc(C)ccc3o2)cc1	14	5	61*	0	PLA2 ctr=76*
CCCCN1C(=O)/C(=C/C=C/c2ccco2)C(=O)NC1=S	6	2	44*	-1
CC1=CP(=O)(Oc2ccc([N+](=O)[O-])cc2)CC1 (stereo not given)	·	2	·	0
COC(=O)C(NC(=S)N1CC2C[C@@H](C1)Cn1c2cccc1=O)C(C)C (stereo not given in full)	5	-1	1	-2
Cc1ccc(CN2C3CCCC2CC(NC(=S)NCc2ccccc2)C3)cc1 (stereo not given)	5	2	43*	0	ATG4B confirm=67*;PLA2 ctr=40
Cn1c(=O)c2c(nc(N/N=C/c3c(O)n(-c4ccccc4)c(=S)[nH]c3=O)n2C)n(C)c1=O	21*	2	0	1
CC[N+]12CCC(CC1)C(C(O)(c1ccccc1)c1ccccc1)C2 (stereo not given)	1	0	-3	-1
Cc1ccccc1N1C(=O)NC(=O)/C(=C\c2cc(Br)c(N3CCOCC3)o2)C1=O	23*	-3	-3	0
COC(=O)[C@]1(C)C[C@H]1[C@H](NP(=O)(c1ccccc1)c1ccccc1)c1ccccc1	0	-1	-13	0
Cc1ccc(-c2nn(Cc3ccccc3)cc2C=O)cc1C	2	-2	61*	1	PLA2 ctr=78*
Cc1cc(C)nc(/N=C(\N)c2c(O)[nH]c(=O)[nH]c2=O)n1	3	2	-11	-1
Cc1ccc(-c2nn(Cc3ccccc3)cc2C=O)cc1	3	-2	48*	0	PLA2 ctr=59*
O=c1c2ccccc2nc(/C=C/c2ccccc2)n1-c1ccccc1O	-3	-1	62*	1	PLA2 ctr=70*
COc1ccc(N2C(=O)/C(=C/c3ccc(OC)c(OC)c3)C(=O)NC2=S)cc1	1	1	-2	0
O=C1NC(=O)N(c2ccccc2F)C(=O)/C1=C/c1cn(CC(=O)N2CCOCC2)c2ccccc12	0	·	7	·
Cc1cc(C=C2C(=O)NC(=S)NC2=O)c(C)n1-c1ccc2c(c1)OCO2	2	-1	13	0
COc1ccc(N=Nc2c(O)[nH]c(=S)[nH]c2=O)cc1	21*	-20	4	-1
COC(=O)C1=C(c2ccc(F)cc2F)C[C@@H]2CC[C@H]1N2C(=O)N1CCCCC1	21*	3	-4	0
O=C1NC(=O)C(Cc2ccccc2)(Cc2ccccc2)C(=O)N1	·	-2	-2	0
SMILES	UCH37 inh	Rin1 Abl inh	ATG4B inhibitor	TbMetRS inhib	others
Cc1cccc(N2C(=O)/C(=C/c3ccc(N4CCN(C)CC4)o3)C(=O)NC2=S)c1C	22*	4	-3	-2
COc1cc(CC2C(=O)N(C)C(=O)N(C)C2=O)ccc1OCc1ccccc1	24*	6	-10	-1
Cc1ccccc1N1C(=O)NC(=O)/C(=C/c2ccc(N3CCOCC3)o2)C1=O	21*	-13	7	-1
CCOc1cc(C=C2C(=O)NC(=O)NC2=O)cc([N+](=O)[O-])c1O	26*	·	·	·
O=c1[nH]c(=S)n(-c2ccc(Br)cc2)c(O)c1C=Nc1ccc(N2CCOCC2)cc1	6	-2	5	1
CCc1ccccc1N1C(=O)/C(=C/c2ccc(N3CCN(C)CC3)o2)C(=O)NC1=S	16	-3	3	1
O=C(O)c1ccc(N=Cc2c(O)[nH]c(=O)[nH]c2=O)cc1	16	-4	-5	-1
CC(C)CCOP(N)(=O)Oc1ccccc1Cl (stereo not given)	8	2	2	0
O=C(O)c1cccc2c1NC(c1cccc([N+](=O)[O-])c1)C1CC(Sc3ccccc3[N+](=O)[O-])C(Cl)C21 (stereo not given)	3	2	88*	0
Clc1ccccc1CN1CCN(c2ccccc2Cl)CC1	2	2	46*	-1	ATG4B confirm=70*;PLA2 ctr=47
Cc1ccc2c(c1Cl)NC(C(=O)O)C1CC(Sc3ccccc3[N+](=O)[O-])C(Cl)C21 (stereo not given)	6	1	28	-1
CN1C(=O)C(=Cc2ccc(N3CCCCCC3)o2)C(=O)N(C)C1=S	15	-6	-1	-2
CCOC(=O)C1=C(C)N(C)C2(C)CC1c1ccccc1O2 (stereo not given)	7	6	48*	-1	PLA2 ctr=26
CC1=C2CCC3C(CCC4=CC(=O)CCC43C)C2CC1 (stereo not given)	20*	3	-1	0
COc1ccc(OC)c(CN2CCN(C(=O)COc3cccc(C)c3)CC2)c1	6	2	-7	0
CC(C)Oc1cccc(NC(=O)c2cccn(Cc3ccc4c(c3)OC(F)(F)O4)c2=O)c1	2	4	-7	0
Cc1cc2c(C(C)C)c(O)c(O)c(C=O)c2c(O)c1-c1c(C)cc2c(C(C)C)c(O)c(O)c(C=O)c2c1O	·	16*	·	1
O=c1[nH]c(O)c(N=Nc2ccc3c(c2)OCCO3)c(=O)[nH]1	13	-4	3	0
Cc1cc(/C=C2\C(=O)NC(=O)N(C)C2=O)c(C)n1-c1ccc2c(c1)OCO2	-4	1	1	0
Cc1ccsc1C(=O)C1CCCN(Cc2cccn2-c2ccccn2)C1 (stereo not given)	-2	-2	-6	1
CC12CC(c3ccccc3O1)C(C(=O)OCc1ccccc1)C(=O)N2 (stereo not given)	2	6	-3	-3
CN1C(=O)NC(=O)/C(=C/c2ccc([N+](=O)[O-])o2)C1=O	22*	·	-6	·
